The results in this text go back to ChEMBL document CHEMBL4321808, “Heteroaryl Phosphonates as Noncovalent Inhibitors of Both Serine- and Metallocarbapenemases” (J Med Chem, 2019).

Structures are written as SMILES. ≈ marks a conversion by molar mass, not a printed value.

Broadly, the Ki is the dissociation constant of the complex between target and ligand, obtained from inhibition or displacement.

A short description of data set [1]: Inhibition of N-terminal 6x-His/Sumo-tagged NDM-1 (29 to 270 residues) (unknown origin) expressed in Escherichia coli BL21 (DE3) assessed as reduction in nitrocefin hydrolysis by spectrophotometry. Set-up: species or system Bacteria. In outline:
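Metallo-enzyme assay in 50 mM HEPES pH 7.2 with 50 µM zinc sulfate, 0.01% Triton X-100 and 20 µg/mL BSA, 37 °C. NDM-1 was construct 1 with the His/SUMO tag cleaved, at 2 nM; VIM-2 had its His tag TEV-cleaved, at 0.5 nM.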

Data set [2] is described as follows: Inhibition of N-terminal 6x-His-tagged VIM-2 (unknown origin) expressed in Escherichia coli Rosetta 2 (DE3) assessed as reduction in nitrocefin hydrolysis by spectrophotometry. Set-up: species or system Bacteria. In outline: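 Metallo-enzyme assay in 50 mM HEPES pH 7.2 with 50 µM zinc sulfate, 0.01% Triton X-100 and 20 µg/mL BSA, 37 °C. NDM-1 was construct 1 with the His/SUMO tag cleaved, at 2 nM; VIM-2 had its His tag TEV-cleaved, at 0.5 nM. Nitrocefin hydrolysis read at 486 nm; IC50 from sigmoidal fit, Ki by Cheng-Prusoff; mostly duplicate.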

A short description of data set [3]: Inhibition of N-terminal 6x-His-tagged Klebsiella pneumoniae KPC2 (25 to 293 residues) assessed as reduction in nitrocefin hydrolysis by spectrophotometry. The essentials:
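Purified recombinant KPC-2 at 1 nM in 100 mM Tris-HCl pH 7.0 with 0.01% Triton X-100, 37 °C, reaction started by enzyme. IC50 from sigmoidal fit; Ki by Cheng-Prusoff using the nitrocefin Km. Run in duplicate, or once or in triplicate for some compounds.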

For data set [4], the system named is Escherichia coli. Nature of the data set: Inhibition of NDM-1 in Escherichia coli 5980 assessed as potentiation of ceftazidime-induced antimicrobial activity by measuring ceftazidime MIC incubated for 18 to 20 hrs by CLSI based method. The essentials:
(§1)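 CLSI broth microdilution in MHBII. Avibactam fixed at 4 µg/mL with ceftazidime at 64–0.006 µg/mL. Inoculum about 5×10^5 CFU per well, incubated at 35 °C for 18–20 h. Ceftazidime MIC read as absence of visible growth.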

In data set [5] the test system is Klebsiella pneumoniae. The data set is described as follows: Inhibition of KPC2 in Klebsiella pneumoniae 4683 assessed as potentiation of ceftazidime-induced antimicrobial activity by measuring ceftazidime MIC incubated for 18 to 20 hrs by CLSI based method. The essentials: as §1
The target in data set [6] is Beta-lactamase VIM-2 (Pseudomonas aeruginosa) (UniProt Q9K2N0). Nature of the data set: Inhibition of VIM-2 in Pseudomonas aeruginosa 4698 assessed as potentiation of ceftazidime-induced antimicrobial activity by measuring ceftazidime MIC incubated for 18 to 20 hrs by CLSI based method. In outline:
as §1

Data set [7] deals with Metallo-beta-lactamase type 2 (Klebsiella pneumoniae) (UniProt C7C422). Nature of the data set: Inhibition of NDM-1 in Klebsiella pneumoniae 5979 assessed as potentiation of ceftazidime-induced antimicrobial activity by measuring ceftazidime MIC incubated for 18 to 20 hrs by CLSI based method. In outline: as §1
Data set [8] relates to Enterobacter cloacae. Nature of the data set: Inhibition of NDM-1 in Enterobacter cloacae 5981 assessed as potentiation of ceftazidime-induced antimicrobial activity by measuring ceftazidime MIC incubated for 18 to 20 hrs by CLSI based method. The essentials: as §1
In data set [9] the test system is Klebsiella pneumoniae. The data set is described as follows: Antimicrobial activity against Klebsiella pneumoniae 5979 expressing NDM1 assessed as inhibition of microbial growth incubated for 18 to 20 hrs by CLSI based method. The data set is classed as organism-based. The essentials:
(§2)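 CLSI broth microdilution in MHBII. Compound tested alone in serial two-fold dilutions, 128–0.12 µg/mL. Inoculum was set to 0.5 McFarland and diluted to about 5×10^5 CFU per well. Plates incubated at 35 °C for 18–20 h. MIC read as the lowest concentration with no visible growth; an un-inoculated plate served as solubility control.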

The subject of data set [10] is Klebsiella pneumoniae. The settings on record: 4683.
Data set [11] is described as follows: Kinetic solubility in pH 7.4 PBS. It is filed as physicochemical. The settings on record: buffer.
Data set [12] has as its system Pseudomonas aeruginosa. The data set is described as follows: Antimicrobial activity against Pseudomonas aeruginosa 4698 expressing VIM2 assessed as inhibition of microbial growth incubated for 18 to 20 hrs by CLSI based method. It is filed as organism-based. The essentials:
as §2

The test system of data set [13] is Klebsiella pneumoniae. Nature of the data set: Antimicrobial activity against Klebsiella pneumoniae 4683 expressing KPC2 assessed as inhibition of microbial growth incubated for 18 to 20 hrs by CLSI based method. It is filed as organism-based. The essentials:
as §2

Data set [14] has as its system Escherichia coli. The data set is described as follows: Antimicrobial activity against Escherichia coli 5980 expressing NDM1 assessed as inhibition of microbial growth incubated for 18 to 20 hrs by CLSI based method. It is filed as organism-based. The essentials: as §2
Data set [15] has as its target Beta-lactamase VIM-2 (Pseudomonas aeruginosa) (UniProt Q9K2N0). The settings on record: 4698.
The test system of data set [16] is Enterobacter cloacae. Nature of the data set: Antimicrobial activity against Enterobacter cloacae 5981 expressing NDM1 assessed as inhibition of microbial growth incubated for 18 to 20 hrs by CLSI based method. The data set is classed as functional. The essentials:
as §2

Data set [17] deals with Escherichia coli. Nature of the data set: Inhibition of NDM-1 in Escherichia coli 5980 assessed as potentiation of imipenem-induced antimicrobial activity by measuring imipenem MIC incubated for 18 to 20 hrs by CLSI based method (reference value: 8 ug/ml). In outline:
(§3)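 CLSI broth microdilution in MHBII. […] Inoculum about 5×10^5 CFU per well, incubated at 35 °C for 18–20 h. Imipenem MIC read as absence of visible growth.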

The test system of data set [18] is Enterobacter cloacae. The data set is described as follows: Inhibition of NDM-1 in Enterobacter cloacae 5981 assessed as potentiation of imipenem-induced antimicrobial activity by measuring imipenem MIC incubated for 18 to 20 hrs by CLSI based method (reference value: 2 ug/ml). The essentials: as §3
In data set [19] the target is Metallo-beta-lactamase type 2 (Klebsiella pneumoniae) (UniProt C7C422). The data set is described as follows: Inhibition of NDM-1 in Klebsiella pneumoniae 5979 assessed as potentiation of imipenem-induced antimicrobial activity by measuring imipenem MIC incubated for 18 to 20 hrs by CLSI based method (reference value: <[…] ug/ml).
Data set [20] in a line: Permeability in MDCK-MDR1 cells assessed as drug recovery. The settings on record: dog. The data set is classed as ADME, cell-based, Canis lupus familiaris.

Chain of Metallo-beta-lactamase type 2 (Klebsiella pneumoniae) (C7C422 whole entry): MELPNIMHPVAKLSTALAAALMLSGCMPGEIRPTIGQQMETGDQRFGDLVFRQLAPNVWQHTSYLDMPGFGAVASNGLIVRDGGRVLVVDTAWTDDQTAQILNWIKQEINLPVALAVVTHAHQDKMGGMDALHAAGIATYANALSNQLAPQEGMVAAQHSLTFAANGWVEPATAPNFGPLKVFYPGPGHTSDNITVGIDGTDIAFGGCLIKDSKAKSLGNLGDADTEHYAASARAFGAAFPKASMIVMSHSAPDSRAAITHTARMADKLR

Consider `COc1ccc2c(CP(=O)(O)O)cc(=O)oc2c1`, for which the inhibitory constant (Ki) in [1] (read-out: Ki) was found to be 124 µM; in data set [2], 2.1 µM.
On to `O=P(O)(O)Cc1cccc2cccnc12`, for which the Ki in data set [2] was determined as 22.3 µM.
For the compound `COc1cc(C)cc2oc(=O)cc(CP(=O)(O)O)c12`, in data set [3], the Ki was 11.9 µM.
Take `NC(=O)[C@@H]1CC[C@@H]2CN1C(=O)N2OS(=O)(=O)O`: the MIC in [4], in data set [5], in data set [6], in data set [7] and in [8] was 4 µg/mL each time.
Take `O=P(O)(O)Cc1ccnc2ccccc12`: the Ki is 326 µM in [3], “Not Active” in data set [1] and 30.3 µM in [2].
On to `Cc1cc(C)c2c(CP(=O)(O)O)cc(=O)[nH]c2c1`, for which the MIC was above 128 µg/mL in data set [9]; 1 µg/mL (≈ 3.74 µM) in [10]; above 128 µg/mL in data set [12]; above 128 µg/mL in [13]; above 128 µg/mL in [14]; above 64 µg/mL in [15]. Besides, the MIC is above 128 µg/mL in [16], 2 µg/mL in data set [17], 2 µg/mL in data set [18] and 64 µg/mL in data set [19]. In data set [11], this compound came in with a Kinetic_solubility of 193 µM. Moreover, the Ki came out at 2.2 µM in [3], 56.2 µM in data set [1] (read-out: Ki) and 3.4 µM in data set [2].
For `O=c1cc(CP(=O)(O)O)c2ccccc2[nH]1`, the MIC in data set [9] is above 128 µg/mL; in data set [12], above 128 µg/mL; in data set [13], above 128 µg/mL; in data set [14], above 128 µg/mL; in data set [15], above 64 µg/mL; in data set [16] it was above 128 µg/mL. For the same compound, the figures for the MIC in data set [17], in data set [18] and in data set [19] were 2 µg/mL, 2 µg/mL and 32 µg/mL, respectively. The Ki in data set [1] (read-out: Ki) amounted to 190 µM; in data set [2] it was 6.4 µM.
As to `C[C@H]1O[C@@H](O[C@H]2[C@@H](O)C[C@H](O[C@H]3[C@@H](O)C[C@H](O[C@H]4CC[C@@]5(C)[C@H](CC[C@@H]6[C@@H]5C[C@@H](O)[C@]5(C)[C@@H](C7=CC(=O)OC7)CC[C@]65O)C4)O[C@@H]3C)O[C@@H]2C)C[C@H](O)[C@@H]1O` [DIGOXIN], the Drug recovery in data set [20] worked out at 105%.
